Laboratory results taken from article PMC6298601 (Biochemical pharmacology, 2018).
Values joined by “and” are separate entries in the source; they are usually repeats but may differ in a detail not shown here. Equal values may be shown once. “Also recorded” adds a separate entry of the source. Read-outs that look alike come from different tables or passages of the source.

Key:
recombinant human MAO-B [1] = target: T1, recombinant human MAO-B (Homo sapiens, UniProt P27338); assay: biochemical; format: biochemical
T1 sequence (P27338 1-520): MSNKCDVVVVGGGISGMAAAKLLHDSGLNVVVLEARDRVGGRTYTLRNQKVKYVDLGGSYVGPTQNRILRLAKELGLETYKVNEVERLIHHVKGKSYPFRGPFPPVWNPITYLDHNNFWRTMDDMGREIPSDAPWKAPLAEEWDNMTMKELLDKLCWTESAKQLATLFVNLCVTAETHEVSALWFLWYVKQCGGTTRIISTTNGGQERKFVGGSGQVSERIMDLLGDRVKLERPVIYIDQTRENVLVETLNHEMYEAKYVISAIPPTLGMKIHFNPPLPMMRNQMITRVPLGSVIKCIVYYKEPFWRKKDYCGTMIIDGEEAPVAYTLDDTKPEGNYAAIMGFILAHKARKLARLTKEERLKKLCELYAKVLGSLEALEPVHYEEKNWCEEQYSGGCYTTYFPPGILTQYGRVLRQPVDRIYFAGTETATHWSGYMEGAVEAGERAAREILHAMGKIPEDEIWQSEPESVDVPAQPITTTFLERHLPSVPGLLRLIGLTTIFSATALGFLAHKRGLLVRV

recombinant human MAO-A = target: T2, recombinant human MAO-A (Homo sapiens, UniProt P21397); assay: Fluorometric kynuramine deamination assay, recombinant human MAO-A inhibition; format: biochemical
T2 sequence (P21397 1-527): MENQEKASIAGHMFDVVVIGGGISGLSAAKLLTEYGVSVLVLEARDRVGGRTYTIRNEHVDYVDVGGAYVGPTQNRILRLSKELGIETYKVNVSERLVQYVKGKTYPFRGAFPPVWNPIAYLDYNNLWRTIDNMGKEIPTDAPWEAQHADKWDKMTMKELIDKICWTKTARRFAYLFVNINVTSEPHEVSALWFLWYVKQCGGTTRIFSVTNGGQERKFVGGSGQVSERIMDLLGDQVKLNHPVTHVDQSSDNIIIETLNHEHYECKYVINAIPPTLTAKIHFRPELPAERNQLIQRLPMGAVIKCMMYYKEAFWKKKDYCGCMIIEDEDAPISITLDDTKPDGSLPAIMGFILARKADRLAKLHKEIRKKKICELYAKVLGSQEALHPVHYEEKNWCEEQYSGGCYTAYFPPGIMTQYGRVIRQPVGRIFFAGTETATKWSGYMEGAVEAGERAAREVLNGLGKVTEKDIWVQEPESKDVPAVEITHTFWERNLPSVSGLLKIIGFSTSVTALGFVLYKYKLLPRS

[2] = cited from earlier work
recombinant human MAO-B [3] = target: T1, recombinant human MAO-B; format: biochemical
recombinant human MAO-B [4] = target: T1, recombinant human MAO-B; format: biochemical; remark: listed apart in the source
recombinant human MAO-B [5] = target: T1, recombinant human MAO-B; format: binding
[6] = Solubility observation at the concentrations tested; details: at the concentrations tested in the MAO assays
[7] = test system: MAO activity in Neuroscreen-1 (NS-1) cells; assay: MAO activity in lysates of treated Neuroscreen-1; format: cell-based, rat; details: deprenyl 1.0 μM, 12 hours
How it was run: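 NS-1 cells (rat PC12 subclone) in suspension culture were treated for 12 hours with test compound (100 µM), a selective MAO-B inhibitor reference (1.0 µM) or ethanol, alongside untreated controls. Lysates were prepared from the cells. MAO activity in the lysates was measured by fluorometric kynuramine deamination, with kynuramine at 80 µM for MAO-A and 50 µM for MAO-B.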

[8] = read-out: MAO-B IC50 (μM) ± S.D., kynuramine 50 μM, test compounds 0.01 to 100 μM, mean ± S.D. of triplicate

Compound: CCCCCCCC/C=C\CCCCCCCC(=O)NCCO [Oleylethanolamide]
- MAO-B IC50 (μM) ± S.D. (recombinant human MAO-B [1]; kynuramine 50 μM, test compounds 0.01 to 100 μM, mean ± S.D. of triplicate): no activity
- IC50 (recombinant human MAO-B [1]; [8]): > 100 µM
- MAO-A IC50 (μM) ± S.D. (recombinant human MAO-A; kynuramine 80 μM, test compounds 0.01 to 100 μM, mean ± S.D. of triplicate): no activity

Compound: CCCCC/C=C\C/C=C\C/C=C\C/C=C\CCCC(=O)NCC(=O)O [NA-glycine, N-arachidonyl-glycine]
- critical micellar concentration (CMC) ([2]; ref 48): > 100 µM

Compound: CCCCC/C=C\C/C=C\C/C=C\C/C=C\CCCCO [arachidonoyl alcohol]
- critical micellar concentration (CMC) ([2]; ref 46): 30 µM

Compound: CCCCC/C=C\C/C=C\C/C=C\C/C=C\CCCC(=O)NCCO [Anandamide]
- IC50 (recombinant human MAO-B [1]): 40 ± 4.6 µM
- IC50 (recombinant human MAO-A): > 100 µM

Compound: CCCCC/C=C\C/C=C\C/C=C\C/C=C\CCCC(=O)OCCN [Virodhamine]
- fold greater inhibition of MAO-B compared to MAO-A (recombinant human MAO-B [1]; ratio of IC50 MAO-A / MAO-B): ~ 55 fold and > 54 fold
- IC50 (recombinant human MAO-B [1]; [8]): 0.71 ± 0.04 µM
- inhibition of MAO-B after pre-incubation (recombinant human MAO-B [3]; 0.25 μM virodhamine, pre-incubation 0-15 min): 55-70%
- time dependence of MAO-B inhibition (recombinant human MAO-B [3]; pre-incubation 0-15 min, virodhamine 2.5 μM, deprenyl 0.100 μM): time-dependent
- inhibition of the enzyme activity at the concentration chosen (recombinant human MAO-B [3]; virodhamine 2.5 μM): > 60%
- MAO-B Type of Inhibition (recombinant human MAO-B [4]; Lineweaver-Burk analysis and dialysis): mixed mechanism/irreversible binding; also recorded: mixed enzyme inhibition mechanism
- Ki (recombinant human MAO-B [4]; read-out: MAO-B Ki (μM) ± S.D., kynuramine 1.90 to 500 μM, mean ± S.D. of triplicate): 0.258 ± 0.037 µM
- nature of binding with MAO-B (reversibility) (recombinant human MAO-B [5]; equilibrium dialysis overnight): irreversible
- enzyme activity recovered after overnight dialysis (recombinant human MAO-B [5]; virodhamine 10.0 μM, 20 min at 37 °C, dialysis 14-16 h at 4 °C): 2.644 ± 0.450%
- inhibition of catalytic activity before dialysis (recombinant human MAO-B [5]; virodhamine 10.0 μM, 20 min incubation): almost complete inhibition

Compound: CCCCC/C=C\C/C=C\C/C=C\C/C=C\CCCC(=O)OC(CO)CO [2-AG, 2-arachidonoylglycerol]
- IC50 (recombinant human MAO-B [1]): 50.5 ± 0.515 µM
- IC50 (recombinant human MAO-A): > 100 µM
- critical micellar concentration (CMC) ([2]; ref 48): 4.2 ± 0.5 µM
- solubility issues [6]: did not show any solubility issues

Compound: CCCCC/C=C\C/C=C\C/C=C\C/C=C\CCCCOC(CO)CO [Noladin ether]
- IC50 (recombinant human MAO-B [1]; [8]): 18.2 ± 1.45 µM
- solubility issues [6]: did not show any solubility issues

Compound: R-(−)-deprenyl hydrochloride
- inhibition of MAO activity in NS-1 cells [7]: > 90%

Compound: CCCCC/C=C\C/C=C\C/C=C\C/C=C\CCCC(=O)O [arachidonic acid]
- critical micellar concentration (CMC) ([2]; ref 46): 73 µM
- critical micellar concentration (CMC) ([2]; ref 47): ~ 30 μM

Compound: CCCCC/C=C\C/C=C\C/C=C\C/C=C\CCCC(=O)N[C@H](C)CO [(R)-(+)-Methanandamide]
- IC50 (recombinant human MAO-B [1]; [8]): 51.1 ± 1.3 µM
- solubility issues [6]: did not show any solubility issues
